Where a SMILES comes first, the peptide text is derived from it. [ ]: non-standard residue; d: D form. The star is where a group is joined. Nle = CCCC[C@H](N)C(=O)O; Bz = O=C(c1ccccc1)*; CF3 = FC(F)(F)* Where only a bound is given, the exact number is not on record here.

Sequence of Genome polyprotein (P29990 1346-1475 limits assumed): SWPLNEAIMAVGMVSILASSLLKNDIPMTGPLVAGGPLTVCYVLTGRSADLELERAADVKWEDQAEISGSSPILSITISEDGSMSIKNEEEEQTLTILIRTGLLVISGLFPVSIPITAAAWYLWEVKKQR
Sequence of Genome polyprotein (P29990 1476-2093 limits assumed): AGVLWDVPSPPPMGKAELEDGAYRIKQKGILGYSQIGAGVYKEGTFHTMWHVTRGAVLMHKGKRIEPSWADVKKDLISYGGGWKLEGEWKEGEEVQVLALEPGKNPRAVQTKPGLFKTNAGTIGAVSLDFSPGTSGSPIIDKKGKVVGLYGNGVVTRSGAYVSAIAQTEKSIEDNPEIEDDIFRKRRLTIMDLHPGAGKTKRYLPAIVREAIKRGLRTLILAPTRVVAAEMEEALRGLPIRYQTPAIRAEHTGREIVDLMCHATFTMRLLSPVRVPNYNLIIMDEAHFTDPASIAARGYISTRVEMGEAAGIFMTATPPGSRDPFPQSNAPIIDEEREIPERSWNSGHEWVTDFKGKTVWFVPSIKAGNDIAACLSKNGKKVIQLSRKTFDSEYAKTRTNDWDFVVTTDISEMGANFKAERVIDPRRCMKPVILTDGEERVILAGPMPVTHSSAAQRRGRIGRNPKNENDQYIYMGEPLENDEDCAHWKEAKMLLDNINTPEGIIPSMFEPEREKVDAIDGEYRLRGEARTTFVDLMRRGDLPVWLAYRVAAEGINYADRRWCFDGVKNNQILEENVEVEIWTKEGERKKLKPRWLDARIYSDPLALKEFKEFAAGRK

In this assay the target is Genome polyprotein (dengue virus type 2, UniProt P29990). Description: Inhibitory activity against CF40.NS3pro from Dengue virus type 2. The procedure, abridged:
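Enzyme: truncated dengue 2 NS3 protease fused through a flexible linker to a […] NS2B region. Inhibitors tested in 96-well format in 50 mM Tris, pH 8.5, with 1 mM CHAPS. Values reported as Ki.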
One may read the Ki as a measure of affinity in units of concentration, obtained from inhibition or displacement. `CCCC[C@H](NC(=O)c1ccccc1)C(=O)N[C@@H](CCCCN)C(=O)N[C@@H](CCCN=C(N)N)C(=O)N[C@@H](CCCN=C(N)N)B(O)O` displayed a Ki of 0.043 µM. For `CCCC[C@H](NC(=O)c1ccccc1)C(=O)N[C@@H](CCCCN)C(=O)N[C@@H](CCCNC(=N)N)C(=O)N[C@@H](CCCNC(=N)N)C(=O)c1nc2ccccc2o1` the value was 82.9 µM; for `CCCC[C@H](NC(=O)c1ccccc1)C(=O)N[C@@H](CCCCN)C(=O)N[C@@H](CCCNC(=N)N)C(=O)N[C@@H](CCCNC(=N)N)C(=O)c1nccs1`, 42.8 µM; for `CCCC[C@H](NC(=O)c1ccccc1)C(=O)N[C@@H](CCCCN)C(=O)N[C@@H](CCCN=C(N)N)C(=O)N[C@@H](CCCN=C(N)N)C(=O)NS(=O)(=O)C(F)(F)F`, more than 500 µM. As to `CCCC[C@H](NC(=O)c1ccccc1)C(=O)N[C@@H](CCCCN)C(=O)N[C@@H](CCCN=C(N)N)C(=O)N[C@@H](CCCN=C(N)N)C(O)C(=O)NCc1ccccc1` (stereo partly specified), the Ki stood at 178 µM. For `CCCC[C@H](NC(=O)c1ccccc1)C(=O)N[C@@H](CCCCN)C(=O)N[C@@H](CCCN=C(N)N)C(=O)N[C@@H](CCCN=C(N)N)C(=O)C(F)(F)F` (Bz-[Nle]KRR-CF3) the value was 0.85 µM; for `CCCC[C@H](NC(=O)c1ccccc1)C(=O)N[C@@H](CCCCN)C(=O)N[C@@H](CCCN=C(N)N)C(=O)N[C@@H](CCCN=C(N)N)C(N)=O` (Bz-[Nle]KRR-NH2), 128 µM; for `CCCC[C@H](NC(=O)c1ccccc1)C(=O)N[C@@H](CCCCN)C(=O)N[C@@H](CCCN=C(N)N)C(=O)N[C@@H](CCCN=C(N)N)C(=O)O` (Bz-[Nle]KRR-OH), more than 500 µM. For `CCCC[C@H](NC(=O)c1ccccc1)C(=O)N[C@@H](CCCCN)C(=O)N[C@H](C(=O)N[C@@H](CCCN=C(N)N)C(N)=O)[C@@H](C)O` (Bz-[Nle]KTR-NH2) the value was more than 500 µM; for `CCCC[C@H](NC(=O)c1ccccc1)C(=O)N[C@@H](CCCCN)C(=O)N[C@H](C(=O)N[C@@H](CCCN=C(N)N)C(=O)O)[C@@H](C)O` (Bz-[Nle]KTR-OH), more than 500 µM; for `CCCC[C@H](NC(=O)c1ccccc1)C(=O)N[C@@H](CCCCN)C(=O)N[C@H](C(=O)N[C@H](C=O)CCCN=C(N)N)[C@@H](C)O` (Bz-[Nle]KTR-aldehyde), more than 500 µM.
